Compound activity as filed in PubChem.
TAAR1 agonist = human TAAR1 agonism. CHO RD-HGA16 TAAR1, Fluo-8 calcium fluorescence; vehicle wells 0%, saturating PEA agonist 100%. 0.99% of 360,000 active. activation, % at 3 µM. AID 624467. Q96RJ0;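 active means activation above the mean activation of all test compounds in the run plus 3 SD, cut at about 38% in these data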
Target sequence (Q96RJ0 whole entry, looked up): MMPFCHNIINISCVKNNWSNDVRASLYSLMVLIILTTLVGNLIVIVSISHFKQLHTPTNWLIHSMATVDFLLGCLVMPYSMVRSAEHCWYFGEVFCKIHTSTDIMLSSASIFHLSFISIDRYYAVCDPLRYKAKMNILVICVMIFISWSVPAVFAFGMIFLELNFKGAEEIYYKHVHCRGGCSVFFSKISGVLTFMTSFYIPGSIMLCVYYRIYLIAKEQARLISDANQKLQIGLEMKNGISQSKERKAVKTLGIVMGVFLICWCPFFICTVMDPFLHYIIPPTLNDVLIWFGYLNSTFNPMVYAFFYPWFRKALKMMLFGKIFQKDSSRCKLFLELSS
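Repeats: no replicates (n 1) | Material: CHO-derived RD-HGA16 cells with stable Gα16 and human TAAR1 | Technique: Kinetic Fluo-8 calcium fluorescence | Schedule: 17-24 h seeding, 75 min 37 °C dye, 30 min RT | Evaluation: % activation from peak over basal fluorescence ratio, DMSO-to-PEA scaled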
OX1R antag-1 = OX1R (human) antagonism; 1.8% of 330,000 active; AID 485270; O43613; inhibition, % at 6.6 µM; OX1R-expressing cells, FRET antagonist read-out; in the data active means inhibition mostly above about 38%, no sharp cut-off; inactive means mostly below about 40%
TAAR1 antagonist = human TAAR1 antagonism. inhibition, % at 3 µM. 1.5% of 360,000 active. CHO RD-HGA16 TAAR1, Fluo-8 calcium fluorescence, antagonist. AID 624466. Q96RJ0;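 active means inhibition above a per-plate cutoff, the mean inhibition of test compounds on that plate plus 3 SD, cut at about 49% in these data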
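Assay system: CHO-derived RD-HGA16 cells stably expressing human TAAR1 plus Gα16. Timing: 140 s kinetic read after compound, 140 s after agonist. Technique: kinetic Fluo-8 calcium fluorescence measurement. Measure: % inhibition of agonist calcium response.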
GalR3 antag = blocks the human galanin receptor 3; O60755; HEK293 GalR3-CNG cAMP membrane potential fluorescence; galR3 body fused to GalR1 C-terminus; inhibition, % at 3 µM; 0.44% of 360,000 active; AID 651719;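 active means inhibition above the screen-wide average plus 3 SD, cut at about 13% in these data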;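 further: forskolin and galanin both at EC90 stimulate the cells; cAMP rise reported by CNG channel membrane potential dye signal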
Target sequence (O60755 1-299 limits assumed): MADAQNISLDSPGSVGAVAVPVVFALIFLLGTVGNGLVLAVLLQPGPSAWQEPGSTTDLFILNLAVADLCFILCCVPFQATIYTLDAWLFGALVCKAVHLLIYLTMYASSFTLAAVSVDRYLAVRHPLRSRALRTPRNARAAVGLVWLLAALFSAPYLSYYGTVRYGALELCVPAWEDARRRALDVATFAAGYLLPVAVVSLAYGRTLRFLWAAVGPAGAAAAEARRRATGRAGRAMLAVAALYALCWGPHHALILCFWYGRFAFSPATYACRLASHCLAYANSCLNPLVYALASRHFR
OX1R antag-2 = blocks the human orexin 1 receptor; O43613; CHO/OX1R cells, Fluo-8 calcium fluorescence, orexin A; AID 434989; inhibition, % at 5 µM; 0.43% of 330,000 active;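 active means inhibition above its plate's threshold, mean inhibition of all tested compounds on the plate plus 3 SD, cut at about 37% in these data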
CHO parental Ca = signal in parental CHO cells, OX1R antagonist counter-screen; parental CHO-K1, ATP-induced calcium, Fluo-8 fluorescence; inhibition, % at 5.6 µM; 0.63% of 330,000 active;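 active means inhibition above that plate's mean sample inhibition plus 3 SD, cut at about 26% in these data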
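Material: parental CHO cells / Compound: single nominal dose of 5.6 µM per compound / Signal: Fluo-8 fluorescence / Replicates: singlicate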
OX1R HTRF conf = confirmation of human orexin 1 receptor antagonists, HTRF format | shares compounds with OX1R antag-1 | OX1R-expressing cells, HTRF antagonist assay | inhibition, % at 6.6 µM | 49% of 1,800 active; in the data active means inhibition above about 55%;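 further: CHO cells expressing OX1R stimulated with orexin A at about EC80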
CHO-K1 HTRF cnt = counter-screen for OX1R antagonists: effect in parental CHO-K1 cells; shares compounds with OX1R antag-1; HTRF counterscreen; inhibition, % at 6.6 µM; 48% of 1,800 active; AID 493232; in the data active means inhibition above about 17%
Numbers stand for hits; 0 = inactive; - = not tested or not shown. Compounds with a hit are over-represented: about 4.2% of the library has one in this group of screens.

SMILES | TAAR1 agonist | OX1R antag-1 | TAAR1 antagonist | GalR3 antag | OX1R antag-2 | CHO parental Ca | OX1R HTRF conf | CHO-K1 HTRF cnt
COC(=O)c1cn(NC(=O)Cc2ccc(Cl)c(Cl)c2)c(=O)c2ccccc12 | 0 | 87 | 0 | 0 | 0 | 0 | 81 | 0
Cc1nc2ccccc2c(=O)n1CCCN1CCOCC1 | 0 | 0 | 0 | 0 | 0 | 0 | - | -
CC(=O)c1c(C)n([O-])c2cc(F)c(F)cc2[n+]1=O | 0 | 81 | 0 | 0 | 0 | 0 | 67 | 54
COc1cc(C(=O)NCCC(=O)N2CCCCC2)cc(OC)c1OC | 0 | 0 | 0 | 0 | 0 | 0 | - | -
O=C(NCc1ccco1)c1cc([N+](=O)[O-])cc([N+](=O)[O-])c1 | 0 | 118 | 0 | 0 | 0 | 0 | 55 | 69
CCc1nnc(N/N=C/c2ccccc2Cl)n1N | 0 | 96 | 0 | 0 | 0 | 0 | 0 | 0
Cc1ccc2cc3cc(C(=O)NCCN4CCOCC4)oc3nc2c1 | 0 | 117 | 0 | 0 | 0 | 0 | 0 | 38
CCOC(=O)c1cc2c(=O)n3ccccc3nc2n(CCCOC)c1=NC(=O)C(C)(C)C | 0 | 84 | 0 | 0 | 0 | 0 | 0 | 27
C(=N\Nc1nc(-c2ccccc2)cs1)/c1ccncc1 | 0 | 0 | 0 | 0 | 0 | 0 | - | -
CCOC(=O)c1cc2c(=O)n3ccccc3nc2n(CCOC)c1=NC(=O)c1ccncc1 | 0 | 80 | 0 | 0 | 0 | 0 | 58 | 52
COc1ccccc1S(=O)(=O)Nc1cccc(S(=O)(=O)N2CCCC2)c1 | 0 | 0 | 0 | 0 | 0 | 0 | - | -
CCC(NC(=O)c1ccc([N+](=O)[O-])cc1[N+](=O)[O-])c1ccccc1 (configuration not stated) | 0 | 114 | 0 | 0 | 0 | 0 | 55 | 50
CCNC(=S)N/N=C/c1cccc(/C=N/NC(=S)NCC)c1 | 0 | 0 | 0 | 0 | 0 | 0 | - | -
O=C(c1c(F)cccc1F)N1CCN(c2ccccc2F)CC1 | 0 | 0 | 0 | 0 | 0 | 0 | - | -
O=C(NCCN1CCN(c2ccccc2)CC1)c1ccccc1F | 0 | 0 | 0 | 0 | 0 | 0 | - | -
CN(C)S(=O)(=O)c1cccc(NC(=O)CNc2cccc(S(=O)(=O)N3CCCCC3)c2)c1 | 0 | - | 0 | 0 | - | - | - | -
CCOC(=O)Nc1nn(-c2ccc(C)cc2)c(=O)c(C#N)c1C | 0 | 120 | 0 | 0 | 0 | 0 | 58 | 61
O=C(N/N=C/c1ccccn1)c1ccc([N+](=O)[O-])cc1 | 0 | 83 | 0 | 0 | 0 | 0 | 0 | 42
NS(=O)(=O)c1cccc(NC(=O)CC2(CC(=O)O)CCCC2)c1 | 0 | 0 | 0 | 0 | 0 | 0 | - | -
CC(C)(C)c1ccc(-c2nnc(SC3CCOC3=O)n2Cc2ccccc2)cc1 (configuration not stated) | 0 | 84 | 0 | 0 | 0 | 0 | 0 | 0
N/C(=N\N=C/c1ccc(Br)cc1)N/N=C\c1ccc(Br)cc1 | 0 | 0 | 0 | 0 | 0 | 0 | - | -
COc1cc(N=c2oc3c(C)ncc(CO)c3cc2C(N)=O)cc(OC)c1OC | 0 | 121 | 0 | 0 | 0 | 0 | 55 | 58
COCCOc1cc(NCc2ccccc2)c2ncn(C(C)C)c2c1 | 0 | 0 | 0 | 0 | 0 | 0 | - | -
CC(C)Cn1c(N)c(C(=O)COC(=O)CCNS(=O)(=O)c2ccccc2)c(=O)n(C)c1=O | 0 | 99 | 51 | 0 | 0 | 0 | 0 | 0
Cc1ccc(Cl)cc1NC(=O)Nc1c(C)n(C)n(-c2ccccc2)c1=O | 0 | 0 | 0 | 0 | 0 | 0 | - | -
SMILES | TAAR1 agonist | OX1R antag-1 | TAAR1 antagonist | GalR3 antag | OX1R antag-2 | CHO parental Ca | OX1R HTRF conf | CHO-K1 HTRF cnt
O=C1NC(=S)S/C1=C/c1ccc(Oc2cnccn2)cc1 | 0 | 0 | 0 | 0 | 0 | 0 | - | -
COC(=O)c1c(NC(=O)c2ccco2)sc2c1C(C(=O)OC)CC2 (configuration not stated) | 0 | 80 | 0 | 0 | 0 | 0 | 62 | 0
COc1cc(C(=O)NNC(=O)CCOc2ccccc2C)cc(OC)c1OC | 0 | 0 | 0 | 0 | 0 | 0 | - | -
COc1cc(-c2cc(NC(C)=O)c3ncc(-c4ccc(C(C)=O)cc4)n3c2)cc(OC)c1OC | 0 | - | 0 | 0 | - | - | - | -
O=C1Nc2ccccc2Nc2ccc([N+](=O)[O-])cc21 | 0 | 0 | 0 | 0 | 0 | 0 | - | -
NC(=O)c1ccc(SCC(=O)NC2CCCCC2)c([N+](=O)[O-])c1 | 0 | 77 | 0 | 0 | 0 | 0 | 0 | 35
Cc1cccc(-n2c3nc(=O)[nH]c(=O)c-3cc3cc([N+](=O)[O-])ccc32)c1 | 0 | 77 | 0 | 0 | 0 | 0 | 68 | 66
O=C1c2ccccc2S(=O)(=O)c2cc(C(=O)N3CCC(N4CCCC4)CC3)ccc21 | 0 | 101 | 0 | 0 | 0 | 0 | 0 | 88
Cc1cccc(Nc2nc(-c3ccccc3)c(C(=O)Nc3cccnc3)s2)c1 | 0 | 0 | 0 | 0 | 0 | 0 | - | -
O=[N+]([O-])c1ccc(-[n+]2nc(-c3ccccc3)nn2-c2ccccc2)cc1 | 0 | 81 | 0 | 0 | 0 | 0 | 0 | 79
Cc1ccc(C(O)c2ncc(-c3cccc(C(F)(F)F)c3)[nH]2)c(C)c1 (configuration not stated) | 0 | - | 0 | 0 | - | - | - | -
COc1ccc(/C=C/C(=O)Nc2cccc(S(=O)(=O)N3CCOCC3)c2)cc1OC | 0 | - | 0 | 0 | - | - | - | -
Nc1nonc1-n1nnc(C(=O)N/N=C\c2cccc(Cl)c2)c1CN1CCOCC1 | 0 | 0 | 0 | 0 | 0 | 0 | - | -
CCCN1CCC(=NNc2ccc(S(N)(=O)=O)cc2[N+](=O)[O-])CC1 | 0 | 85 | 0 | 0 | 0 | 0 | 0 | 56
O=C1c2cc(S(=O)(=O)N(CCO)CCO)ccc2-c2ccc(S(=O)(=O)N(CCO)CCO)cc21 | 0 | 111 | 0 | 0 | 0 | 0 | 71 | 72
C[C@]12c3[nH]c4ccc(Cl)cc4c3CCN1C(=O)[C@@H](CC(=O)NCc1cccc(C(F)(F)F)c1)C[C@@H]2C(=O)N1CCCCC1 | 0 | 0 | 0 | 0 | 0 | 0 | - | -
COc1ccc(S(=O)(=O)N2CCN(CCO)CC2)cc1-c1nnc2c3ccccc3c(C)nn12 | 0 | 0 | 0 | 0 | 0 | 0 | - | -
COc1ccc(OC)c(N(CC(=O)NCCc2ccc(OC)c(OC)c2)S(=O)(=O)c2ccccc2)c1 | 0 | 0 | 0 | 0 | 0 | 0 | - | -
Cc1ccc(Oc2c(C(N)=O)cc([N+](=O)[O-])cc2[N+](=O)[O-])cc1 | 0 | 105 | 0 | 0 | 0 | 0 | 80 | 76
COc1ccc(CNC(=O)Nc2cc(C)cc(C)c2)cc1 | 0 | 0 | 0 | 0 | 0 | 0 | - | -
